This is an account of results in the RNAGym collection of RNA variant scans (doi:10.1126/science.aae0568).

First the molecules themselves.
B1: tRNA (parent)
chain: GUUCCGUUGGCGUAAUGGUAACGCGUCUCCCUCCUAAGGAGAAGACUGCGGGUUCGAGUCCCGUACGGAACG

This sample holds only a part of the variants without activity.

Variants of B1 are the subject of this series. The series is described as follows: yeast fitness relative to wild type (ratio to wild type); higher = fitter; tRNA-Arg(CCU), competitive growth, 37 C, YPD. The method, boiled down: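 Variants of the tRNA-Arg(CCU) gene were chemically synthesised with a 3% per-site mutation rate across 69 sites and placed at the native genomic locus in Saccharomyces cerevisiae. Six parallel replicates of the pooled strains were competed in YPD at 37°C for 24 hours, and gene amplicons from the start and end populations were read by 100-nucleotide paired-end sequencing. Darwinian fitness relative to wild type was derived from changes in genotype frequencies. Genotypes required ≥ 100 starting reads, and estimates < 0.5 were set to 0.5.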
Take GUGCCGUUGGCGUAAUGGUACCGCGUCUCCCUCCUAAGGAGAAGACUGCGAGUUCGAGUCCCGUACGGAACG: the yeast fitness worked out at 0.605.
For the variant GUCCCGUUGGCGUAAUGGUAACGCGUCUCCCUCCUAAGGAGAAGACUGCGGGAUCGAGUCCCGUACGGAACG, the yeast fitness was determined as 0.664.
As for GUGCCGUUGGCGUAAUGGUAACGCGUCUCCCUCCUAAGGAGAAGGCUGCGGGUUCGAGUCCCGUGCGGAACG, the figure is 0.729.
In the case of GUCCCGUUGGCGUAAUGGUAACGCGUCACCCUCCCACGGAGAAGACUGCGGGUUCCGGUCCCGUACGUAACG, the yeast fitness was no more than 0.5.
On to GUCCCGUUGGCGUAAGGGAAACGCGUCUCCCUCCUAAGGAGAUGACUGCGGGUUCGUGUCCCGUACGGAACG, for which the yeast fitness was no more than 0.5.
In the case of GUGCCGUUGGCGUCAUGGUAACGGGUCUCCCUCCUAAGGAGAAGACUGCGGGUUCGAGUUCCGAACGGAACG, the yeast fitness was no more than 0.5.
In the case of GUCCCGUUGGCGUAAUGGUAACGCGACUCCUUCCUAAGGAGAAGACUGCGGGUUCGAGUCCCGUACGGAACG, the yeast fitness came to 1.02.
With GUCCCGUUGGCGAAAUGGUAACGCGUCUCCUUCCUAAGGAAAAGACUGCGGGUUCGAGUCCCGUACGGAACG, the yeast fitness is 0.524.
Take GUGCCGUUGGCGUGAUGGUAACGCGUCUCCCUCCUAAGGAGAAGACUGCGGGUUCGAGUCCAGUACGGAACG: the yeast fitness came to 0.603.
GUGCCGUUGGCGUAAUGGUAGCGCGUCUCCCUCCUAAGGAGAAGACUGCGGGUUCGCGUCCCGUACGGAACG: the yeast fitness is no more than 0.5.
Turning to GUCCCGUUGGCGUAAUGGUAACGCGUCUCCCUCCCAAGGAGAAGACUGCGGGUUCGGGUCCCGUACGGAACG, the yeast fitness is 0.541.
In the case of GUCCCGUUGGCGUAAUGGUAACGCGUCUCCCUCCUAAGGAGAAGACUGCGGGUUCGAGCCCCGUACGGAACG, the yeast fitness was 0.961.
For the variant GUGCCGUUGGCGUAAUGGUAACGCGUCUCCCUCCUAAGGAGAAGACUGCGGGUUCGAGUCCCGUACGGACCG, the yeast fitness stood at 0.897.
Next, GUGCCGUUGGCGUAAUGGUGACGCGUCUCCCUCCUAAGGAGAAGACUGUGGGUUCGAGUCCCGUACGGAACG: no more than 0.5.
GUCCCGUUGGCGUAAUGGUAACGCGUCUCCCGCCUAAGGAGAAGACUGCGGGUUCGAGUCAAGUACGGAACG: the yeast fitness came out at 0.53.
For the variant GUGCCGUUGGCGUGAUGGUAACGCGUCUCUCUCCUAAGGAGAAGACUCCGGGUUCGAGUCCCGUACGCAACG, the yeast fitness was no more than 0.5.
For the variant GUGCCGUUGGCGUAUUGGUAACGCGUCUCCCUCCUAAGGAGAAGACUGCGGGUUCGAGUCACGUACGGAACG, the yeast fitness was no more than 0.5.
Turning to GUGCCGUUGGCGUUAUGGUAACGCGUCUCUCUCCUAAGGAGAAGACUGCGGGUUAGAGUCCCGUACGGAACG, the yeast fitness is no more than 0.5.
Consider GUCCCGUUGGCGUAAUGGUAACGCGUCUCCCGCCUAAGGCAAAGACUGCGGGUUCGAGUCCCGUACGGAACG, for which the yeast fitness is no more than 0.5.
In the case of GUCCCGUUGGCGUAAUGGUAACGCGCCUCCCUCCUAAGGAGAACACUGCGGGUACGAGUCCCGUACGGAACG, the yeast fitness was no more than 0.5.
Consider GUGCCGUUGGCGUAAUGGUAACGCGUCUCCCUCCUAAGGAGAAGACUGCGGGUUCGAGUCCCGUACGGCACG, for which the yeast fitness was 0.867.
Take GUCCCGUUGGCGUAAUGGAAACGCGUCUCCCUCCUAAGGAGAAGACUGCGGGUUCGAGUCCCGUGCGGAACG: the yeast fitness is 0.796.
As to GUGCCGUUGGCGUAAUGGUAACGCGUCUCCCUCCUAGGGAGAAGACUGCGGGUUCGAGUCCCGUACGGAACG, the yeast fitness is 0.724.
As for GUCCCGUUGGCGUAAUGGCAACGCGUCUCCCUCUUAAGGAGAAGACUGCGGGCUCGAGUCCCGUACGGAACG, the figure is no more than 0.5.
On to GUGCCGUUGGCGUAUUGGUAACGCGUCUCCCUCCUGAGGAGAAGACUGCGGGUUCGAGUCCCGUACGGAACG, for which the yeast fitness was no more than 0.5.
For GUGCCGUUGGCGUAUUGGUAACGCGUCUCCCUCCUAAGGAGAAGAGUGCGGGUUCGAGUCACGUACGGAACG, the yeast fitness was no more than 0.5.
Take GUGCGGUUGGCGUAAUGGUCACGCGUCUCCCUCCUAAGGAGACGACUGCGGGUUCGAGUCCCGUACGGAACG: the yeast fitness is 0.557.
Next, GUGACGUUAGCGUAAUGGUAACGCGUCUCCCUCCUAAGGAGAAGACUGCGGGUUCAAGUCGCGUACGGAACG: no more than 0.5; GUGACGUUGGCAUAAUGGUAACGCGUCUAGCUCCUAAGGAGAAGACUGCGGGUUCGAGUCCCGUACGGAACG: 0.556; GUCCCGUUGGCGUAAUGGGAACGCGUGUCCCUGCUAAGGAGAAGACUGCGGGGUCGAGUCCCGUACGGAACG: 0.578.
GUGCGGUUGACGUAAUGGUAACGCGUCUCAGUCCUAAGGAGAAGACUGAGGGUUCGAGUUCCGUACAGAACG: the yeast fitness was determined as 0.572.
For GUGUCGUUGGCGUAAUGGUAAAGCGUCUCCCUCCUAAGGAGAAGACUGCGGGUUCGAGUCCCGUACGGAACG, the yeast fitness was no more than 0.5.
With GUGUCGUUGGCGUAAUGGUAACGCGUCUCCCUCCAAAGGAGAAGACUGCGGGUUCGAAUCCCGUACAGAACG, the yeast fitness is no more than 0.5.
Regarding GUCCCGUUGGCGUAAUGGUAACGCGCCUCUCUCCUAGGGAGAAGACUGCGGGUUCGAGUCACGUACGGAACG, the yeast fitness was no more than 0.5.
Consider GUCCCGUUGGCGUAAUGGGAACGCGUCUCCCUCCUAAGGAGAAGACUGCGGGUUCGAGUCUCGUACGGAACG, for which the yeast fitness was no more than 0.5.
Turning to GUGCCGUUGGCGUAAUGGUAACGCGUCUCCCUCCUAAGGAGAAGGCUGCGGGUUCGGGUCCCGUACGGAACG, the yeast fitness worked out at 0.717.
Consider GUCCCGUUGGCGUAAUGGUAACGCGUCUCCCACCUAAGGAGAAGACUGCGGGUUCGAGUCCCGUACGGAACG, for which the yeast fitness amounted to 0.817.
As for GUGACGUUGGCGUAAUGGUAACGCGUCUCCCUCCUAAGGUGAAGACUGCGGGUUCGAGUCCUCUACGGAACG, the figure is no more than 0.5; as for GUCCCGUUGGCGCAAUAGUAACGUGUCUCCCUCCUAAGGAGAAGACUGCGGAUUCGAGUCCCGUACGGAACG, no more than 0.5.
Next, GUGCCGUUGGCGUAAUGGUAACGCGUCUCCCUCCUAAGGAGAAGACUGCGGGUUCGAGUCCCGUACGGAACG: 0.978; GUGCCGUUGGCGUAAUGGUAACGCGUCUCCCUCCUAAGGAGGAGACUGCGGGUUCGAGUCCGGUACGGAACG: no more than 0.5.
With GUGCCGUUGGCGUAAUGGUCACGCGUCUCCCUCCUAAGGAGAAGACUGCGGGUUCGAGUCCCGUACGGAACG, the yeast fitness came to 0.987.
Regarding GUCCCGUUGGCGUAAUGGAAACGCGUUUCCCUCCUAAGGAGAAGACUGCGGGUUCGAGUCCCGUACGGAACG, the yeast fitness is 0.696.
For the variant GUCCCGUUGGCGUAACGGUAACGCGUCUCCCUCCUAAGGAGAAGACUGGGGGUUCGAGUCCCGUACGGAACG, the yeast fitness is no more than 0.5.
As to GUCCCGUUGGCGUAAUGGGACCGCGUCUCCCACCUAUGGAGAAGACUGCGGGUUCGAGUCCCGUACGGAACG, the yeast fitness was no more than 0.5.
Take GUCCCGUUGGCGUAAUGGUAACGCGUCUCCCCCCUAAGGAGAAGACUGCGGGUUCGAGUCCCGUUCGAAACG: the yeast fitness is no more than 0.5.
Consider GUGCCGUUGGCGUAAUGGUAACGCGUCUCCCUCCUAAGGGGAAGAAUGCGGGUUCGAGUCCCGUACGGAACG, for which the yeast fitness turned out to be 0.665.
Take GUGCGGUUGGCGUAAUGGCAACGCGUCUCCCUCCUAAGGAGAAGACUGCGGGUUCGAGUCCCGUAUGGAACG: the yeast fitness is 0.57.
Take GUCCCGUUGGCGUAAUGGUAACGCGUCGCCCUCCUAAGGAGAAGACUGCGGGUUCGCGUCCCGUACGGAACG: the yeast fitness was no more than 0.5.
In the case of GUGCCGUUGGCGUAAUGGUAACGCGUCUCCCUCCUAAGGUGAAGUCUGCGGGUUCGAGUCCCGUACGGAACG, the yeast fitness worked out at 0.585.
With GUCCCGUUGGCGUAAUGGUAACGCGUCUCCCUCCUAAGGAGAAGACUGCGGGUCCGAGUCCCGUACCGAACG, the yeast fitness was no more than 0.5.
Turning to GUGCAGUUGGCGUAAUGGUAACGCGUCUCCCUCCUAAGGAGAAGACUGCGGGUUCGAGUCCCAUACGGAACG, the yeast fitness is no more than 0.5.
Consider GUGCCGUUGGCGUAAUGGUAACGCGUCUCCCUCCUAAGGAGAGGACUGCGGGUUCGAGUCCCGUUCGGAACG, for which the yeast fitness was 0.701.
GUGCGGUUGGUGUAAUGGUAACGCGUCUUCCCCCUAAGGAGAAGACUGCGGGUUCGAGUCCCGUACGGAACG: the yeast fitness is no more than 0.5.
As for GUGCCGUUGGCGUAGUGGUAUCGCGUCUCCCUCCUAAGGAGAAGACUACGGGUUCGAGUCCCGUACGGAACG, the figure is no more than 0.5; as for GUGCCGUUGGCGUAAUGGUAACGCGUCUCCCUCCUAAGGAGAGGACUGCGGGUUCGAGUCCCGUACGGAACG, 0.936; as for GUCCCGUUGGCGUAAUGGAAACGCGUGUCCCUCCUAAGGAGAAGACUGCGGGUUCGAGUCCUGUACGGAACG, no more than 0.5.
As for GUGCGGUUGGUGUAAUGGUAACGCGUCUUCCCCCUAAGGAGAAGACUGCGGGUUCGAGUUCCGUACGGAACG, the yeast fitness is no more than 0.5.
GUGCCGUUGGCGUAGUGGUAUCGUGUCUCCCUCCUAAAGAGAAGACUGCGGGUUCGAGUCGCGUAUGGUACG: the yeast fitness is no more than 0.5.
Take GUGACGUUGGCGUAAUGGUAACGCGUCUCCCUCCUAAGGAGAAGACUGCGGGUUCGAGUCCCGUACGGAACG: the yeast fitness amounted to 0.949.
Turning to GUGCCGUUGGCGUAAUGGUAACGCGUCUCCCUCCUAAGGAGAAGCCUGCGGGUUCGAGUCCCAUACGGUACG, the yeast fitness came out at 0.831.
For the variant GUGCCGUUGGCGUAAUGGUAACGCGUCUCCCUCCUAUGGAGAAGACUGCGGGUCCGAAUCCCGUAUGGAACG, the yeast fitness was no more than 0.5.
Turning to GUCCCGUGGGCGUAAUGGUAACGCGUCUCCCAGCUAAGGAGAAGACUGCGGGUUCGAGUCCUGUGCGGAACG, the yeast fitness is no more than 0.5.
Next, GUCCCGUUGGCGUAAUGGAAAUGCGUCUCCCUCCUAAGGAGAAGACUGCGGGUUCGAGUCCCGUACGGAACG: 0.558.
Next, GUGCCGUUGGCGUAAUGGUAACGCGUCUCCCUCCUAAGGAGAAGACUGCGGGUUCGAGUCCCGUUCGGAACG: 0.855; GUCCCGUUGGCGUAAUGGUAACGCGUCUCCCCUCUAAGGAGUAGACUGCGGGUUCGAGUCCCGUACGGAACG: 0.563.
For GUCCCGUUGGCGUAACGGUAACGCGUCUCCCUCCUAAGGAGAAAUCUGCGGGUUCGAGUACCGUACGGAACG, the yeast fitness is no more than 0.5.
With GUCCCGUUGGCGUAAUGGGAACGCGUCUCCCUCCUAAGGAGAUGACUGCGGGUUCGAGUCCCGUGCGAAACG, the yeast fitness was no more than 0.5.
On to GUGUCGUUGGCGUAAUGGUAACGCGUCUCCCUCCAAAGGAGAAGACUGCGGGUUCGAAUCCCGUACGGAACG, for which the yeast fitness was no more than 0.5.
As to GUGCCGUUGGCGUGAUGGUAACGCGUCUCCCUCCUAAGGAGAAGACUGCGGGUUCGAGUCCGGUACGGGACG, the yeast fitness is no more than 0.5.
Take GUCCCGUUGGCGAAAUGGUCACGCGUCUCAAUCCUAAGGAGAAGACUGCGGGUAUGAGUCCCGUACGGAACG: the yeast fitness is no more than 0.5.
For GUGCCGUUGGCGUGAUGGUAACGCGUCUCCCUCCUAAGGAGAUGACUGCGGGUACGCGUCCCGUACGGAACG, the yeast fitness is no more than 0.5.
As for GUGCCGUUGGCGUAGUGGUAACGGGUCUCCCUCCUAAGGAGAAGACUGCAGGUUUGAGUCCCGUACGGAACG, the figure is 0.613; as for GUCCCGUUGGCGUAACGGUAACGCGUCUCGGUCCUAUGGAGAAGACUGCGGGUUCCAGUCCCGUACGGAACG, no more than 0.5.
With GUGACAUUGGCGUAAUGGUAACGCGUCUCCCUCCCAAGGAGAAGACUGCGGGUUCGAGUCCCGUACGGAACG, the yeast fitness was no more than 0.5.
